PMC4304654 (Bioorganic & medicinal chemistry, 2012)
Values after ≈ are worked out from the molar mass of the structure shown. Read-outs that look alike come from different tables or passages of the source.

Tests used:
[1] = biological target: T1, K18 tau fragment (amino acids 244–369) bearing the P301L mutation (K18PL) (Homo sapiens, UniProt P10636, P618L); assay: Heparin-induced K18PL tau fibrillization, thioflavin-T; type: biochemical
Summary of the method: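 Heparin-induced fibrillization of the P301L K18 tau fragment (residues 244–369) in sodium acetate buffer, with test compound at a range of concentrations, each in triplicate. Read-out is thioflavin-T fluorescence of cross-beta fibrils. IC50 comes from a sigmoidal fit of the concentration-response, from one curve fit or the mean of 2 or more separate analyses. Maximal % inhibition is also reported.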

[2] = Brain and plasma levels 1 h after i.p. administration of 5 mg/kg; type: in vivo, B6C3F1 mice; settings: mice
Summary of the method: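 Mice got a single i.p. 5 mg/kg dose of test compound and were sacrificed 1 h later. Perfused brain hemispheres were sonicated in 10 mM ammonium acetate, pH 5.7 (50% w/v). Plasma came from EDTA-treated blood spun 10 min at 4500g, 4 °C. Samples were acetonitrile-precipitated and spun at 15000g. Supernatants went to LC-MS/MS (MRM, C18, 35 °C) and were quantified against matrix-matched linear standard curves.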

[3] = cited from earlier work; for Solubility in assay buffer, upper solubility limit: sodium acetate fibrillization assay buffer, previously reported data ref 7
[4] = biological target: T1, K18 tau fragment (amino acids 244–369) bearing the P301L mutation (K18PL); settings: 50 μM compound concentration; previously reported data ref 7; cited from earlier work
[5] = Aqueous solubility in the sodium acetate buffer of the fibrillization assay; type: physicochemical
[6] = Unbound fraction in plasma by rapid equilibrium dialysis; type: in vitro ADME; settings: mouse, pH 7.4
[7] = Full PK evaluation and oral bioavailability of 43; type: in vivo, B6C3F1 mice; settings: mice, 5 mg/kg i.p., 0.5–16 h post-dosing
mice [8] = settings: mouse, in vivo, 100 mg/kg
mice [9] = settings: mouse, in vivo, 50 mg/kg/day
in vivo = settings: female, mouse, 50 mg/kg/day, Calculated free compound level in brain, mice, 3 days of dosing via drinking water at 50 mg/kg/day
[10] = mice, 1 h after 5 mg/kg i.p.; previously reported data ref 7; cited from earlier work
[11] = cited from earlier work
[12] = mouse plasma; previously reported data ref 7; cited from earlier work
[13] = mice, 3 days of dosing via drinking water at 50 mg/kg/day

T1 sequence (P10636 561-686 P618L): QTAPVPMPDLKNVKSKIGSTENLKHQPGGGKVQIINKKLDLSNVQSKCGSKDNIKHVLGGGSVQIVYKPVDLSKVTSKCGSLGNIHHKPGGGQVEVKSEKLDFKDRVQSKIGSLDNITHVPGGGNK

CC(C)NC(=O)c1nn(-c2ccc(Cl)cc2)c(=O)c2c1CSC2=O [Compound 72, 3-(4-Chlorophenyl)-N-isopropyl-4,5-dioxo-3,4,5,7-tetrahydrothieno[3,4-d]pyridazine-1-carboxamide]
Inhibition in the K18PL fibrillization assay [1]: near full inhibition | Brain penetration ([2]; 1 h after 5 mg/kg i.p.): not brain-penetrant

CCOC(=O)c1nn(-c2ccc(Cl)cc2)c(=O)c2c(N)scc12 [Compound 29, Ethyl 5-amino-3-(4-chlorophenyl)-4-oxo-3,4-dihydrothieno-[3,4-d]pyridazine-1-carboxylate]
Solubility in assay buffer, upper solubility limit [3]: 13 µM (≈ 4.55 µg/mL) | K18PL centrifugation assay % Soluble [4]: 47%

Cc1nn(C)c(=O)c2c(N)scc12 [Compound 56, 7-Amino-2,4-dimethylthieno[3,4-d]pyridazin-1(2H)-one]
solubility [5]: > 200 µM | Inhibition in the K18PL fibrillization assay [1]: near full inhibition | Brain level ([2]; 1 h after 5 mg/kg i.p.): BLD ^d

CC(C)NC(=O)c1nn(-c2ccc(F)cc2)c(=O)c2c(N)scc12 [Compound 42, 5-Amino-3-(4-fluorophenyl)-N-isopropyl-4-oxo-3,4-dihydrothieno[3,4-d]pyridazine-1-carboxamide]
solubility [5]: > 200 µM | B/P (total), brain-to-plasma ratio ([2]; 1 h after 5 mg/kg i.p.): unity | fraction unbound at 5 h, 1 μM [6]: 0.057 ± 0.005

Nc1scc2c(C(=O)NC3CC3)nn(-c3ccc(F)cc3)c(=O)c12 [Compound 43, 5-Amino-N-cyclopropyl-3-(4-fluorophenyl)-4-oxo-3,4-dihydrothieno[3,4-d]pyridazine-1-carboxamide]
solubility [5]: > 200 µM | Brain exposure [7]: good brain exposure | Signs of toxicity after a single oral administration (mice [8]): only mild and transient lethargy | Adverse events (mice [9]): no visible adverse events | Amount of water consumed (mice [9]): normal | Blood cell counts (mice [9]): no alterations in any blood cell counts | Tolerability (mice [9]; po): well-tolerated with no notable side-effects | Calculated free compound level in brain [13]: 6 nM | Total brain levels [13]: ~ 140 nM | Plasma and brain levels after 30 days versus 3 days in drinking water (mouse, in vivo, 50 mg/kg/day): comparable | concentration at 3 days (in vivo): 6 ± 0.4 nM

Nc1scc2c(C(=O)NC3CC3)nn(-c3ccc(Cl)cc3)c(=O)c12 [Compound 1, 5-Amino-3-(4-chlorophenyl)-N-cyclopropyl-4-oxo-3,4-dihydrothieno[3,4-d]pyridazine-1-carboxamide]
Solubility in assay buffer, upper solubility limit [3]: 32 µM (≈ 11.5 µg/mL) | Water solubility ([3]; text of introduction): ~ 30 μM | K18PL centrifugation assay % Soluble [4]: 69% | B/P (fu), ratio of free drug in brain and plasma [10]: 0.92 ±0.16 | B/P (total), brain-to-plasma ratio [10]: 1.61 ± 0.28 | Brain level [10]: 1300 ± 110 ng/g | Plasma level [10]: 820 ± 150 ng/mL | Bound in brain homogenates ([11]; equilibrium dialysis): ~ 99% | Fu (%) brain, fraction unbound ([11]; mouse brain homogenate, previously reported data ref 7): 1.1 ± 0.6% | Fu (%) plasma, fraction unbound [12]: 1.9 ± 0.2%

Cc1nn(Cc2ccccc2)c(=O)c2c(N)scc12 [Compound 62, 7-Amino-2-benzyl-4-methylthieno[3,4-d]pyridazin-1(2H)-one]
solubility [5]: 80 µM (≈ 21.7 µg/mL) | fraction unbound at 5 h, 1 μM [6]: 0.04 ± 0.01

Nc1scc2c(C(=O)NCC(F)(F)F)nn(-c3ccc(F)cc3)c(=O)c12 [Compound 44, 5-Amino-3-(4-fluorophenyl)-4-oxo-N-(2,2,2-trifluoroethyl)-3,4-dihydrothieno[3,4-d]pyridazine-1-carboxamide]
solubility [5]: > 200 µM | B/P (total), brain-to-plasma ratio ([2]; 1 h after 5 mg/kg i.p.): unity | fraction unbound at 5 h, 1 μM [6]: 0.022 ± 0.002

Nc1scc2c(C(=O)O)nn(-c3ccc(Cl)cc3)c(=O)c12 [Compound 37, 5-Amino-3-(4-chlorophenyl)-4-oxo-3,4-dihydrothieno[3,4-d]pyridazine-1-carboxylic acid]
Solubility in assay buffer, upper solubility limit [3]: >200 µM | K18PL centrifugation assay % Soluble [4]: 74%

O=C(O)c1nn(-c2ccc(F)cc2)c(=O)c2c1CSC2=O [Compound 70, 3-(4-Fluorophenyl)-4,5-dioxo-3,4,5,7-tetrahydrothieno[3,4-d]pyridazine-1-carboxylic acid]
solubility [5]: > 200 µM | Inhibition in the K18PL fibrillization assay [1]: near full inhibition

Cc1n[nH]c(=O)c2c(N)scc12 [Compound 55, 7-Amino-4-methylthieno[3,4-d]pyridazin-1(2H)-one]
solubility [5]: > 200 µM | Inhibition in the K18PL fibrillization assay [1]: near full inhibition | Plasma levels 1 h after dosing ([2]; 5 mg/kg i.p.): low plasma levels | Brain level ([2]; 1 h after 5 mg/kg i.p.): BLD ^d | Plasma level ([2]; 1 h after 5 mg/kg i.p.): BLD ^d

CCOC(=O)c1nn(-c2ccc(Cl)cc2)c(=O)c2c(N)sc(Cl)c12 [Compound 67, Ethyl 5-amino-7-chloro-3-(4-chlorophenyl)-4-oxo-3,4-dihydrothieno[3,4-d]pyridazine-1-carboxylate]
solubility [5]: 32 µM (≈ 12.3 µg/mL) | Inhibition in the K18PL fibrillization assay [1]: near full inhibition

CCOC(=O)c1nn(-c2ccc(Cl)cc2)c(=O)c2c(N)sc(Br)c12 [Compound 68, Ethyl 5-amino-7-bromo-3-(4-chlorophenyl)-4-oxo-3,4-dihydrothieno[3,4-d]pyridazine-1-carboxylate]
solubility [5]: 12.8 µM (≈ 5.49 µg/mL) | Inhibition in the K18PL fibrillization assay [1]: near full inhibition
